The source of these data is paper PMC5299621 (The Journal of General Physiology, 2017).

Experiment [1] concerns the target T1, hTRPM2 G1389A mutant (Homo sapiens, UniProt O94759, G1389A). Nature of the experiment: Whole-cell recording of H2O2-induced TRPM2 currents, G1389A mutant. Particulars: extracellular H2O2, 10 mM / 30 mM. The class given is cell-based. Summed up: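 Whole-cell recording at RT was done on transiently transfected HEK293 cells, alongside untransfected and WT-expressing cells. Pipette: 147 mM NaCl, 0.05 mM EGTA, 1 mM MgCl2, 10 mM HEPES, pH 7.3. Cells were held at 0 mV with a 500-ms ramp from −100 to 100 mV every 5 s. At least six cells per condition.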

In experiment [2] the target is T1, hTRPM2 G1389A mutant. Nature of the experiment: Whole-cell recording of calcium-induced TRPM2 currents, G1389A mutant. The class given is cell-based. Particulars: 50 mM calcium, intracellular solution. In outline: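 Transiently transfected HEK293 cells were compared with untransfected and WT-expressing cells by whole-cell recording at RT. Cells were held at 0 mV with a 500-ms ramp from −100 to 100 mV every 5 s. At least six cells per condition.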

For another experiment, the target named is hTRPM2 WT channel (Homo sapiens, UniProt O94759). Nature of the experiment: Whole-cell recording of ADPR-induced currents, HEK293 cells expressing WT hTRPM2. The class given is cell-based.
Sequence of hTRPM2 WT channel (O94759 whole entry): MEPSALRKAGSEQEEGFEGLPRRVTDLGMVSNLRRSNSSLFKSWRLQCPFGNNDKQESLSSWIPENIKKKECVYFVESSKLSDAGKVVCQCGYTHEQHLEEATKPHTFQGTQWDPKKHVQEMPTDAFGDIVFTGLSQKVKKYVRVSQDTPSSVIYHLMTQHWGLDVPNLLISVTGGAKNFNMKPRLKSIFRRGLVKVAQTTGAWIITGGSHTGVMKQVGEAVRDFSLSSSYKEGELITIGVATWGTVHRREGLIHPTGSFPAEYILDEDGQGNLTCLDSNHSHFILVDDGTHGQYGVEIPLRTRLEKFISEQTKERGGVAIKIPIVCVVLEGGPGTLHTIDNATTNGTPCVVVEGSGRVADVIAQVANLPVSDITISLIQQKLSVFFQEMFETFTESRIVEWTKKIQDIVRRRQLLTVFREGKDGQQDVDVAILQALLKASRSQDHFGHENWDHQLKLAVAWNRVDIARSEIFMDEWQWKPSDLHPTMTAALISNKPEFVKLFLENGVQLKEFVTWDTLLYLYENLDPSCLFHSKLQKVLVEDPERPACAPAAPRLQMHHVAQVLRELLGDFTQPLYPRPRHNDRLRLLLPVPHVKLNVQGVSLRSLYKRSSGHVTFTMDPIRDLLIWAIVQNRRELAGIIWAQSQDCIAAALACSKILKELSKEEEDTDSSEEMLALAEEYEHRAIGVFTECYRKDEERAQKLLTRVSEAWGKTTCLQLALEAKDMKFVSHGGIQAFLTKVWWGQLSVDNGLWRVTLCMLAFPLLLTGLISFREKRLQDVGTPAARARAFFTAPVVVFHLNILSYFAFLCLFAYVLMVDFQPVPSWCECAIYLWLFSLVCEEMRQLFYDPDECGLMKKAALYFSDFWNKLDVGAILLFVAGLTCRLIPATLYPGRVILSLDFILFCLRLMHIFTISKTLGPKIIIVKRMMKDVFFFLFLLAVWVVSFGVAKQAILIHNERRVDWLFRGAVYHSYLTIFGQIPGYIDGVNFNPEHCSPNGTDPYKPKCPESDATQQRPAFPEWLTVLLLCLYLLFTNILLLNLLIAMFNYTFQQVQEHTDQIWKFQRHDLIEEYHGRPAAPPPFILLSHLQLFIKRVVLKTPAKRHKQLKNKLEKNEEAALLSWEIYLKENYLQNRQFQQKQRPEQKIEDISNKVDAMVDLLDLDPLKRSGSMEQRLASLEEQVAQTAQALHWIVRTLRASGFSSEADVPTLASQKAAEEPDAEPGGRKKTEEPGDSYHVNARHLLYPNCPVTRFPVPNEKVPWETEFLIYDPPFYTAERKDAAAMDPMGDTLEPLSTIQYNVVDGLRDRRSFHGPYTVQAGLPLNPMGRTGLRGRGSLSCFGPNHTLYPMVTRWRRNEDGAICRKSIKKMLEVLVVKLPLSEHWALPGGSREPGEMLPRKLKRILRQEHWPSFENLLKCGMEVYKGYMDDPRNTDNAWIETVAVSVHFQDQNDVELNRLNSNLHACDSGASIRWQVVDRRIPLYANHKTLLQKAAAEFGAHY
In the next experiment the target is hTRPM2 H1346W mutant (Homo sapiens, UniProt O94759, H1346W). Nature of the experiment: Whole-cell ADPR-induced currents, HEK293, H1346W mutant. The class given is cell-based.
Sequence of hTRPM2 H1346W mutant (O94759 whole entry H1346W): as the sequence (O94759 whole entry) above, with H1346W counted along it
The next experiment deals with hTRPM2 T1347F mutant (Homo sapiens, UniProt O94759, T1347F). Nature of the experiment: Whole-cell ADPR-induced currents, HEK293, T1347F mutant. The class given is cell-based.
Sequence of hTRPM2 T1347F mutant (O94759 whole entry T1347F): as the sequence (O94759 whole entry) above, with T1347F counted along it
The next experiment deals with hTRPM2 T1347Y mutant (Homo sapiens, UniProt O94759, T1347Y). Nature of the experiment: Whole-cell ADPR-induced currents, HEK293, T1347Y mutant. The class given is cell-based.
Sequence of hTRPM2 T1347Y mutant (O94759 whole entry T1347Y): as the sequence (O94759 whole entry) above, with T1347Y counted along it
The next experiment addresses hTRPM2 L1379S mutant (Homo sapiens, UniProt O94759, L1379S). Nature of the experiment: Whole-cell ADPR-induced currents, HEK293, L1379S mutant. The class given is cell-based.
In the next experiment the target is hTRPM2 S1391A mutant (Homo sapiens, UniProt O94759, S1391A). Nature of the experiment: Whole-cell ADPR-induced currents, HEK293, S1391A mutant. The class given is cell-based.
Sequence of hTRPM2 S1391A mutant (O94759 whole entry S1391A): as the sequence (O94759 whole entry) above, with S1391A counted along it
A further experiment addresses hTRPM2 E1409A mutant (Homo sapiens, UniProt O94759, E1409A). In words: Whole-cell ADPR-induced currents, HEK293, E1409A mutant. The class given is cell-based.
The target in another experiment is hTRPM2 E1409Q mutant (Homo sapiens, UniProt O94759, E1409Q). In words: Whole-cell ADPR-induced currents, HEK293, E1409Q mutant. The class given is cell-based.
Sequence of hTRPM2 E1409Q mutant (O94759 whole entry E1409Q): as the sequence (O94759 whole entry) above, with E1409Q counted along it
Experiment [3] addresses T1, hTRPM2 G1389A mutant. Nature of the experiment: Whole-cell ADPR-induced currents, HEK293, G1389A mutant. Particulars: 3 µM and 100 µM ADPR (Fig. 3 C). The class given is cell-based. Summed up:
(§1)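 HEK293 cells were cotransfected with 50 ng EGFP plus 1 µg WT or mutant hTRPM2 plasmid and recorded 24–36 h later, choosing cells of similar fluorescence and size. Recording was whole-cell at RT. […] Cells were held at 0 mV with a 500-ms ramp from −100 to 100 mV every 5 s. Currents were normalized to same-day mean maximal WT current. EC50 came from Hill fits. At least five cells per condition.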

In the next experiment the target is hTRPM2 H1346F mutant (Homo sapiens, UniProt O94759, H1346F). In words: Whole-cell ADPR-induced currents, HEK293, H1346F mutant. The class given is cell-based. The following applies: H1346F (Fig. 5 B). Summed up:
as §1

In a further experiment the target is hTRPM2 T1347I mutant (Homo sapiens, UniProt O94759, T1347I). Nature of the experiment: Whole-cell ADPR-induced currents, HEK293, T1347I mutant. The class given is cell-based. Particulars: T1347I (Fig. 5 C). Summed up:
as §1

In a further experiment the target is hTRPM2 R1433L mutant (Homo sapiens, UniProt O94759, R1433L). In words: Whole-cell ADPR-induced currents, HEK293, R1433L mutant. The following applies: R1433L (Fig. 5 E). The class given is cell-based. Summed up:
as §1

A further experiment concerns the target hTRPM2 R1433Q mutant (Homo sapiens, UniProt O94759, R1433Q). Nature of the experiment: Whole-cell ADPR-induced currents, HEK293, R1433Q mutant. The class given is cell-based. Particulars: R1433Q (Fig. 5 E). Summed up:
as §1

The target in the next experiment is hTRPM2 Y1349F mutant (Homo sapiens, UniProt O94759, Y1349F). In words: Whole-cell ADPR-induced currents, HEK293, Y1349F mutant. The class given is cell-based. Particulars: Y1349F (Fig. 6 B). In outline: as §1
Sequence of hTRPM2 Y1349F mutant (O94759 whole entry Y1349F): as the sequence (O94759 whole entry) above, with Y1349F counted along it
For a further experiment, the target named is hTRPM2 Y1349S mutant (Homo sapiens, UniProt O94759, Y1349S). In words: Whole-cell ADPR-induced currents, HEK293, Y1349S mutant. The class given is cell-based. The following applies: Y1349S (Fig. 6 B). Summed up:
as §1

The target in the next experiment is hTRPM2 L1484A mutant (Homo sapiens, UniProt O94759, L1484A). In words: Whole-cell ADPR-induced currents, HEK293, L1484A mutant. The class given is cell-based. The following applies: 3 µM and 100 µM ADPR (Fig. 3 C). In outline: as §1
Sequence of hTRPM2 L1484A mutant (O94759 whole entry L1484A): as the sequence (O94759 whole entry) above, with L1484A counted along it
For another experiment, the target named is hTRPM2 D1287A mutant (Homo sapiens, UniProt O94759, D1287A). Nature of the experiment: Whole-cell ADPR-induced currents, HEK293, D1287A mutant. The following applies: ADPR 100 µM (Fig. 8). The class given is cell-based. Summed up: as §1
Sequence of hTRPM2 D1287A mutant (O94759 whole entry D1287A): as the sequence (O94759 whole entry) above, with D1287A counted along it
For the next experiment, the target named is hTRPM2 S1340A mutant (Homo sapiens, UniProt O94759, S1340A). Nature of the experiment: Whole-cell ADPR-induced currents, HEK293, S1340A mutant. The class given is cell-based. Particulars: ADPR 100 µM (Fig. 8). Summed up: as §1
Sequence of hTRPM2 S1340A mutant (O94759 whole entry S1340A): as the sequence (O94759 whole entry) above, with S1340A counted along it
For another experiment, the system named is TRPM2 E1409K mutation. The following applies: ref Perraud et al., 2005, Tóth et al., 2014; cited from earlier work.

T1 sequence (O94759 whole entry G1389A): as the sequence (O94759 whole entry) above, with G1389A counted along it
Sequence of hTRPM2 H1346F mutant (O94759 whole entry H1346F): as the sequence (O94759 whole entry) above, with H1346F counted along it
Sequence of hTRPM2 L1379S mutant (O94759 whole entry L1379S): as the sequence (O94759 whole entry) above, with L1379S counted along it
Sequence of hTRPM2 R1433L mutant (O94759 whole entry R1433L): as the sequence (O94759 whole entry) above, with R1433L counted along it
Sequence of hTRPM2 Y1349S mutant (O94759 whole entry Y1349S): as the sequence (O94759 whole entry) above, with Y1349S counted along it
Sequence of hTRPM2 R1433Q mutant (O94759 whole entry R1433Q): as the sequence (O94759 whole entry) above, with R1433Q counted along it
Sequence of hTRPM2 E1409A mutant (O94759 whole entry E1409A): as the sequence (O94759 whole entry) above, with E1409A counted along it
Sequence of hTRPM2 T1347I mutant (O94759 whole entry T1347I): as the sequence (O94759 whole entry) above, with T1347I counted along it

As to `OO` [H2O2], the H2O2-induced current result at hTRPM2 G1389A mutant [1] is recorded as “failed to induce a current”.

For `[Ca+2]` [calcium], on hTRPM2 G1389A mutant [2], the “Channel activation by calcium” value is on record as “readily activated”.

As to adenosine diphosphate ribose [ADPR], the Hill slope (usually a measure of the steepness of the concentration-response curve) came to 2.6 at hTRPM2 WT channel; 2.0 at hTRPM2 H1346W mutant; 1.2 on hTRPM2 T1347F mutant; 1.3 on hTRPM2 T1347Y mutant; 1.0 on hTRPM2 L1379S mutant; 2.7 on hTRPM2 S1391A mutant. Besides, the Hill slope at hTRPM2 E1409A mutant was determined as 1.5; on hTRPM2 E1409Q mutant, 1.6. Moreover, the entries for the “Channel activation by ADPR” value on hTRPM2 G1389A mutant [3], on hTRPM2 Y1349F mutant and at hTRPM2 Y1349S mutant were “failed to be activated”, “did not significantly alter channel activation” and “neither Y1349A nor Y1349S mutant could be activated”, respectively. For the same molecule, the “Channel sensitivity to ADPR” value at hTRPM2 H1346F mutant is reported as “completely insensitive”; at hTRPM2 T1347I mutant, “completely lost sensitivity”. Moreover, the “Response to ADPR” value on hTRPM2 R1433L mutant and on hTRPM2 R1433Q mutant was “no response” throughout. Also, the “Channel function with ADPR” value at hTRPM2 L1484A mutant is given as “lack of channel function”. Moreover, the “Activity induced by ADPR” value at hTRPM2 D1287A mutant and on hTRPM2 S1340A mutant was “normal activity” in each case. In addition, the “Impact of mutation on ADPR binding to the NUDT9-H domain” value in the experiment with TRPM2 E1409K mutation was “little impact”.
